# Assay results as given in ChEMBL document CHEMBL1144523, “Synthetic cryptolepine inhibits DNA binding of NF-kappaB” (Bioorg Med Chem, 2007).
# Where a name gives a salt, the structure may show the parent alone. The source made the active and inactive calls. The rule behind the calls is not given here.
# Assays:
# RAW [1] = test: Inhibition of DNA binding of NF-kappaB in LPS-stimulated mouse RAW 264.7 cells administered at 10 uM […] by EMSA; type: cell-based
# In short: (§1)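 RAW 264.7 cells were pretreated with compound for 30 min, then stimulated with LPS (100 ng/ml in methods) for 60 min. Nuclear extracts were made by hypotonic HEPES swelling with NP-40, then hypertonic 0.4 M NaCl extraction. Equal nuclear protein was incubated with labelled NF-κB probe for 30 min at room temperature, resolved on a 4.5% native gel and imaged by phosphorimager.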
# HEK293 = test: Inhibition of NF-kappaB-mediated gene transcription in HEK293 cells by luciferase reporter gene assay; type: cell-based; conditions: Homo sapiens
# In short: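 HEK293 cells were transfected with pNF-κB-luc by Ca²⁺-phosphate, reseeded at 15,000 cells/well and grown for 16 h. They were pretreated with compound for 30 min, then stimulated with TNF-α 1 ng/ml for 6 h. Lysates were assayed for luciferase by luminometer. Data are means ± SD of at least four experiments in triplicate, ANOVA/Dunnett.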
# RAW [2] = test: Inhibition of DNA binding of NF-kappaB isolated from LPS-stimulated mouse RAW 264.7 cells administered at 250 uM after 30 mins by EMSA; type: cell-free
# In short: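 Nuclei from LPS-stimulated RAW 264.7 macrophages served as the source of active NF-κB. Equal amounts of nuclear protein were incubated with compound for 30 min, with or without 2 mM DTT. Radiolabelled NF-κB consensus probe was then added for 30 min at room temperature. Complexes were resolved on a 4.5% native gel and imaged by phosphorimager.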
# [3] = target: Transcription factor p65 (Mus musculus) (UniProt Q04207); test: Inhibition of […]/NFkappaB nuclear translocation in LPS-stimulated mouse RAW 264.7 cells administered at 10 uM for 30 mins after LPS challenge; type: cell-based
# Sequence of Transcription factor p65 (Mus musculus) (Q04207 whole entry): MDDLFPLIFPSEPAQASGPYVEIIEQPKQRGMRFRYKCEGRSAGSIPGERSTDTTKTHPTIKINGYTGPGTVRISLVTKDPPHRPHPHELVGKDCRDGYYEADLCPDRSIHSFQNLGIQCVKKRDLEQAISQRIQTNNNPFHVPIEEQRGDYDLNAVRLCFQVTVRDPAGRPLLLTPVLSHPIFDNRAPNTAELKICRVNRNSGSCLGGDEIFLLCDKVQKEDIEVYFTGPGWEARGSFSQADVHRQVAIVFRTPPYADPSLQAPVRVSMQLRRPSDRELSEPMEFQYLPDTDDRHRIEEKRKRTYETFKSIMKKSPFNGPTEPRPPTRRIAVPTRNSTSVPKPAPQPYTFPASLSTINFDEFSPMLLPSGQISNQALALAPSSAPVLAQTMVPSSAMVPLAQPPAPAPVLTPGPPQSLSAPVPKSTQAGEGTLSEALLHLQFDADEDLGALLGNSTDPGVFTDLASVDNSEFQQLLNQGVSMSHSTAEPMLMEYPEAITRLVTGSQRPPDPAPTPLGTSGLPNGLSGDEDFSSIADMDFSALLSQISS
# In short: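 RAW 264.7 cells were grown on gelatine-coated coverslips and preincubated with 10 µM compound for 30 min, then given LPS for 30 min. Cells were fixed in 2% formalin, permeabilized with 0.2% Triton X-100 and blocked in 5% BSA. They were stained with anti-p65 (1:50, 2 h, room temperature) plus FITC secondary (1 h) and imaged by confocal microscopy at 488 nm excitation.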
# RAW [4] = test: Effect on IkappaB degradation in LPS-stimulated mouse RAW 264.7 cells administered at 10 uM for 30 mins […]; type: functional, cell-based
# In short: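 RAW 264.7 cells were pretreated with 10 µM compound for 30 min, then stimulated with LPS for the indicated times. Cells were lysed in SDS buffer, run on 10–12% gels and blotted to PVDF. Blots were probed for phospho-IκB, IκB after stripping, and tubulin, with ECL detection. Densitometric p-IκB/IκB ratios are given as fold of unstimulated control; three independent experiments, means ± SD.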
# RAW [5] = test: Effect on IkappaB phosphorylation in LPS-stimulated mouse RAW 264.7 cells […]; type: cell-based
# RAW [6] = test: Inhibition of DNA binding of NF-kappaB in LPS-stimulated mouse RAW 264.7 cells administered at 5 uM […] by EMSA; type: cell-based; in short: as §1
# [7] = Cytotoxicity against mouse RAW 264.7 cells; type: cell-based
# In short: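 RAW 264.7 cells (DMEM, 10% heat-inactivated FBS, passages 5–20) were first run through the 20 h LPS nitrite assay. Attached cells were then stained with 0.5% Crystal Violet in 20% methanol. Bound dye was dissolved in 50% 1 M sodium citrate/50% ethanol and absorbance read at 540 nm.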
# RAW [8] = test: Inhibition of LPS-stimulated nitric oxide production in mouse RAW 264.7 cells at 5 uM after 20 hrs relative to control; type: functional
# In short: (§2)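 RAW 264.7 cells were seeded in 96-well plates and cultured for 2 days. Compound was added, then LPS immediately after, for 20 h. Nitrite in the supernatant was measured by Griess reaction (sulfanilamide plus N-(1-naphthyl)ethylenediamine) at 550 nm against a 620 nm reference, quantified from a sodium nitrite standard curve. Runs were in triplicate; data are means ± SD of six independent experiments, ANOVA/Dunnett.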
# RAW [9] = test: Inhibition of LPS-stimulated nitric oxide production in mouse RAW 264.7 cells at 10 uM after 20 hrs relative to control; type: functional; in short: as §2
compound,measurement,setting,value
C[n+]1c2ccccc2cc2[n-]c3ccccc3c21,Activity,RAW [1],Active
same,Activity,HEK293,Dose-dependent effect
same,Activity,RAW [2],Active
same,Activity,[3],inactive
same,Activity,RAW [4],inactive
same,Activity,RAW [5],inactive
same,Activity,RAW [6],Active
C[n+]1c2ccccc2cc2[n-]c3ccccc3c21 [CRYPTOLEPINE],Activity,[7],Active
C=C1C(=O)O[C@@H]2C3O[C@]3(C)CC/C=C(\C)CC[C@@H]12 (some centres not stated),Activity,[3],Active
same,Activity,RAW [6],Active
C[n+]1c2ccccc2cc2[n-]c3ccccc3c21 [CRYPTOLEPINE HYDROCHLORIDE],inhibition at 5 µM,RAW [8],30%
same,inhibition at 10 µM,RAW [9],50%
